Bioassay records deposited in PubChem by Johns Hopkins Ion Channel Center.
MrgX1 PAM: allosterically activates human MrgX1 receptor signaling; Q96LB2; MrgX1-HEK293, Fluo-4 calcium flux, FDSS; active compounds read high; B-score at 10 µM; hit rate 0.63% among 310,000; AID 588675;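 active means plate-corrected calcium response at least 3 library SD above typical, normal starting fluorescence, not activating the receptor alone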;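 further: compound read alongside a low EC10 to EC30 dose of BAM8-22 agonist; peak minus trough fluorescence over baseline measured at the second addition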
Target sequence (Q96LB2 whole entry, looked up): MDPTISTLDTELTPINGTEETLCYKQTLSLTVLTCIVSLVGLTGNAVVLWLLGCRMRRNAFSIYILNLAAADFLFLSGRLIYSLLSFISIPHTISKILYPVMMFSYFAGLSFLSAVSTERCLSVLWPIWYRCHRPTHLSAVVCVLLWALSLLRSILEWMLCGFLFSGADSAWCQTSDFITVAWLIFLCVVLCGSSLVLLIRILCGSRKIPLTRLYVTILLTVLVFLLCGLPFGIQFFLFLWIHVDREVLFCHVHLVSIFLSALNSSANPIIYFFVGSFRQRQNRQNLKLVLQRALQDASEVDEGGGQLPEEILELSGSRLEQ
RGS4 block: human RGS4 inhibition; hit rate 0.45% among 310,000; B-score at 10 µM; P49798; AID 463165; HEK293 M3R/RGS4 inducible, Fluo-4 calcium flux; active compounds read high; triggered by carbachol at its EC20;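 active means B-score, a plate-corrected calcium signal, over three deviations above library mean, with baseline fluorescence within five deviations of library mean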;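 further: RGS4 expression induced by doxycycline in cells with stable M3 receptor; B-score is computed from the integrated fluorescence ratio over baseline after carbachol; higher B-score means a larger calcium signal and so more RGS4 inhibition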
Target sequence (P49798 whole entry, looked up): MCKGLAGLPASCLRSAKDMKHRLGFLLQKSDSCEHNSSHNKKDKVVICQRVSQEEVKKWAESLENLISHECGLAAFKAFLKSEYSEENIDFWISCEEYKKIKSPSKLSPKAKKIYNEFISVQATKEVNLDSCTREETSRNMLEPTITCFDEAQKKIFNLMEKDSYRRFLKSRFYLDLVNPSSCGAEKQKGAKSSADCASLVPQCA
MrgX1 antagonist: human MrgX1 receptor antagonism, primary screen | Q96LB2 | MRGX1-HEK293 calcium flux, Fluo-4, BAM8-22 antagonism; active compounds read low | B-score at 10 µM | hit rate 1.3% among 310,000;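 active means calcium-response B-score plate-corrected more than 3 library SD below zero, starting fluorescence within 5 deviations, no agonist response on first addition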;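 further: peak minus trough fluorescence over baseline after final BAM8-22 challenge near maximal dose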
RGS4 pot: potentiators or activators of RGS4; B-score at 10 µM; HEK293 M3R/inducible RGS4, carbachol calcium flux Fluo4; active compounds read low; hit rate 0.92% among 310,000;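 active means B-score of the integrated calcium signal more than 4 SD below the library mean, with starting fluorescence not abnormally high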;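 further: negative B-score means reduced calcium response which marks RGS4 activation or potentiation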
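test system = M3R-expressing HEK293 line, RGS4 induced by doxycycline | probe or stimulus = carbachol at ECmax as muscarinic agonist stimulus | timing = dye loading 30 min 37 °C, buffer rest 30 min RT | signal = calcium dye Fluo4 fluorescence | evaluation = B score from integrated fluorescence ratio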
MrgX1 agonist: human MrgX1 receptor agonism, primary screen; B-score at 10 µM; hit rate 0.44% among 310,000; AID 588627; MrgX1-HEK293 cells, Fluo-4 calcium fluorescence, agonist mode; active compounds read high;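 active means calcium response B-score plate-corrected fluorescence ratio at least 3 library SD, with starting fluorescence B-score inside 5 SD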
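Assay system: stable human MrgX1 HEK293 cell line. Quantity: 15,000 cells per well. Schedule: cells plated overnight, dye loaded 0.5 h 37 °C, 0.5 h room temperature. Detection: Fluo-4 NW calcium-flux fluorescence, kinetic read. Read-out basis: peak-minus-minimum fluorescence over baseline, converted to B scores. Control set: positive and negative control wells on each plate.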
Active calls of the source: *; i = inactive; . = no result shown. Compounds with a hit are over-represented: about 3.5% of the library has one in this group of screens.

SMILES	MrgX1 PAM	RGS4 block	MrgX1 antagonist	RGS4 pot	MrgX1 agonist
Fc1ccccc1-c1nc2c(s1)CCc1onc(-c3ccc(Br)cc3)c1-2	i	i	-5.4*	i	i
CC1(C)CC(=O)C(C(c2ccco2)C2C(=O)CC(C)(C)CC2=O)C(=O)C1	i	i	-6.8*	i	i
O=C(Nc1nnc(-c2ccc(F)cc2)o1)c1cccc([N+](=O)[O-])c1	i	i	i	i	58*
COc1ccccc1C(=O)COC(=O)c1ccccc1OCC(=O)Nc1ccc(SC(F)F)cc1	i	i	i	-7.8*	i
Cc1ccc(NC(=O)CSc2nnc(-c3cccs3)o2)cc1S(=O)(=O)N1CCCCC1	i	i	i	i	i
COc1ccc(C(=O)N/N=C/c2c[nH]c3ccccc23)cc1	i	i	i	i	i
CC(=O)c1ccc(Nc2cc(C)nc3c(C)cccc23)cc1	i	i	i	i	i
O=C(Nc1cc2c3c(c1)C1CCCC1CN3CC1CCCC21)c1ccccc1 (stereo unspecified)	i	i	-13*	-9.8*	i
Cc1ccc(NC(=O)CN(C)C(=O)COC(=O)CNS(=O)(=O)c2ccc(F)c(F)c2F)cc1	i	i	i	i	i
O=C(N/N=C/c1c(O)ccc2ccccc12)c1ccc(CO)nc1	i	i	i	i	i
O=C(NCCCN1CCOCC1)c1ccc(NS(=O)(=O)c2cccc([N+](=O)[O-])c2)cc1	i	i	i	i	i
O=C(N/N=C/c1cc([N+](=O)[O-])ccc1O)C(O)(c1ccccc1)c1ccccc1	9.4*	i	i	i	i
CCCCn1c(SCC(=O)NC2CC(C)(C)NC(C)(C)C2)nc2cc(S(N)(=O)=O)ccc21	i	i	i	i	i
CSc1cccc(CN2CCN(CCc3ccccc3)C(CCO)C2)c1 (stereo unspecified)	i	i	i	i	i
Nc1c(C(=O)NCCc2ccc(Cl)cc2)sc2ccc(S(=O)(=O)N3CCCCC3)cc12	i	9*	i	i	i
O=C(NCCS(=O)(=O)N1CCN(c2ccccc2)CC1)c1cccs1	i	i	i	i	i
CCCC(=O)Nc1ccc2oc(=O)ccc2c1	i	i	i	i	i
Cc1ccc(C(=O)N/C(=C/c2ccc(-c3ccc([N+](=O)[O-])cc3)o2)C(=O)NCCCN(C)C)cc1	i	i	i	i	45*
Cc1ccc(Oc2ncccc2/C=N/OCc2ccc(Cl)cc2Cl)cc1	7.3*	i	i	i	i
Nc1ncc2c(n1)-c1ccoc1CC2	i	i	i	i	i
O=C(NC(=S)NNC(=O)c1ccccc1O)c1ccc(F)cc1	i	i	i	i	i
O=C(O)CC(C(=O)Nc1ccc(F)cc1)C1CCCO1 (stereo unspecified)	i	i	i	i	i
CSC1=C(C#N)C(c2sccc2C)CC(=O)N1 (stereo unspecified)	i	i	i	i	i
Cc1cccc(/C=N/n2c(C)nc3ccccc3c2=O)c1	i	i	i	i	i
Cc1ccc(NS(=O)(=O)c2cc(Br)cnc2N)c(Cl)c1	i	i	i	-7*	i
SMILES	MrgX1 PAM	RGS4 block	MrgX1 antagonist	RGS4 pot	MrgX1 agonist
O=C(CC(Sc1ccc(Br)cc1)C(=O)O)c1ccc(F)cc1 (stereo unspecified)	i	6.3*	i	i	i
Nc1nnc(SCC(=O)NC2CCCCCC2)s1	i	i	i	i	i
CN1CCN(Cc2c(O)ccc3cc(Br)ccc23)CC1	i	i	i	i	i
COc1ccc(OC)c(NC(=O)C(=O)NNC(=O)C23CC4CC(CC(C4)C2)C3)c1	i	i	i	i	i
O=C(CN1CCCCC1)N1c2ccccc2Oc2ccccc21	i	i	i	-7.5*	i
Cc1ccc(S(=O)(=O)N2CCC(C(=O)O)CC2)cc1	i	i	i	i	i
C#CCOCCOCCOCCNc1nc(N2CCN(C(=O)CCCCCCCCCCNC(=O)Cn3cc(CCCCCN)nn3)CC2)nc(N2CCN(C(=O)CCCCCCCCCCNC(=O)Cn3cc(C[C@@H](C)O)nn3)CC2)n1	i	.	-8.3*	.	i
COc1ccc(C(=O)c2cn[nH]c2-c2cc(Cl)ccc2O)cc1	i	i	i	i	i
Cc1ccccc1NC(=O)Cc1nc(COC(=O)c2ccc(Cl)nc2)cs1	i	i	i	i	i
COc1cccc(Nc2nc(NCCO)nc(N3CCCC3)n2)c1	i	i	i	i	i
CCN(CC)S(=O)(=O)c1cccc(C(=O)Nc2ccc3c(c2)OCO3)c1	i	i	i	i	i
CCOc1ccccc1CN1CCCC(C(=O)Nc2cccc(-n3cccn3)c2)C1 (stereo unspecified)	i	i	i	-7*	i
Cc1cc(C)c2nc(N3CCC(C(=O)NCCCN4CCCCC4)CC3)sc2c1	i	i	i	-7.9*	i
COc1cc2c(cc1NC(=S)Nc1cccc(C(F)(F)F)c1)oc1ccccc12	i	i	-5.7*	i	i
O=[N+]([O-])c1cc([N+](=O)[O-])c(N2CCOCC2)cc1NCc1ccccc1	i	i	-9.6*	i	i
CC1(C)COCN1S(=O)(=O)c1ccc(C(=O)Nc2nnc(-c3ccc(Cl)s3)o2)cc1	i	i	i	i	80*
O=C1CCCCCCC1Sc1ccccc1[N+](=O)[O-] (stereo unspecified)	15*	i	i	i	i
O=C(O)CSCC(=O)N1CCN(S(=O)(=O)c2cc(Cl)cc(Cl)c2)CC1	i	i	i	i	i
Cc1cc(C(=O)N/N=C/c2ccc(-c3cccc(Cl)c3)o2)n[nH]1	i	i	i	i	i
Cc1oc2cc(Br)c(O)c(Br)c2c1-c1ccccc1	15*	i	i	i	i
O=C(C[n+]1cc(-c2ccc(Cl)cc2)n2c1CCC2)N1c2ccccc2Sc2ccccc21	i	i	i	-7.6*	i
C=CS(=O)(=O)c1sc(Cl)c(N2CCOCC2)c1[N+](=O)[O-]	.	i	.	-11*	.
CCc1ccc([C@@H]2CC=C(C(=O)O)[C@H](c3ccc(Cl)cc3)N2S(=O)(=O)c2ccc(C)cc2)cc1	i	.	i	.	i
